Measured values from publication PMC4339462 (Bioorganic & medicinal chemistry, 2015).
Structures can show the parent of a compound that is named as a salt.

Key:
[1] = molecular target: T1, MPG (Homo sapiens, UniProt P29372); assay: Gel-based MPG activity assay in whole cell extracts; type: biochemical; details: 0–300 µM compound
[2] = tested on: undamaged (control) oligonucleotide; assay: SPR binding of compounds to immobilized undamaged; details: 15 µM compound
Summary of the method: (§1)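 Biacore T100 SPR. Biotinylated 50-mer oligonucleotide, undamaged or εA-containing, immobilised on a streptavidin-coated C1 chip. Test compound injected at 15 µM in 10 mM HEPES-KOH pH 7.6, 90 mM KCl, 0.05% surfactant P20, at 7°C. Binding read as background-subtracted RU over 60 s injections.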

[3] = tested on: εA-containing oligonucleotide; assay: SPR binding of compounds to immobilized εA-containing oligonucleotide; details: 15 µM compound
Summary of the method: as §1

[4] = tested on: repair of εA; assay: Plasmid-based in-cell repair assay, εA-containing M13mp18 plasmid; set-up: species or system human
Summary of the method: (§2)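 Lesion (εA or 8-oxo-dG) was placed at the EcoRI site of M13mp18. A phosphorylated lesion primer was annealed to ssDNA, extended with T7 polymerase, ligated with T4 ligase, supercoiled and purified. A549 and HeLa cells (DMEM, 10% FBS, 1% antibiotic) were transfected with 0, 200 or 300 µM test compound. Recovered plasmids were cut with EcoRI (lesion site) and SacI (internal control), and repair was scored by plaque formation.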

[5] = molecular target: T1, MPG; assay: SPR inhibition of hMPG binding to εA-containing substrate DNA; details: 40 µM morin hydrate
Summary of the method: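 SPR with biotinylated εA-containing 50-mer oligonucleotide immobilised on a streptavidin C1 chip. Injections of 30 nM purified human MPG pre-mixed with test compound (0, 5, 10, 20, 40 µM), 60 s each. Binding taken as background-subtracted RU. Percent inhibition calculated as the decrease in RU versus DMSO.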

[6] = tested on: APE1; details: high throughput screening; ref Pubchem Bioassay AID 485314 and 2517; cited from earlier work
[7] = tested on: apurinic/apyrimidinic endonuclease 1 (APE1); assay: Gel-based APE1 activity assay; type: biochemical; details: 0, 20 and 40 µM
Summary of the method: (§3)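 Purified recombinant APE1 pre-incubated with test compound for 10 min at room temperature. Then reacted with a ³²P-labelled duplex oligonucleotide carrying a THF abasic-site analogue for 10 min at 37°C. Products resolved on denaturing 20% polyacrylamide/7 M urea gels at 60°C; band intensities quantified from X-ray film.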

[8] = tested on: 8-oxoguanine DNA glycosylase (OGG1); assay: Gel-based OGG1 activity assay; type: biochemical; details: 0, 20 and 40 µM; not dose-dependent
Summary of the method: as §3, with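 “OGG1” for “APE1”, “³²P-labelled 8-oxo-dG-containing” for “³²P-labelled”, “oligonucleotide” for “oligonucleotide carrying a THF abasic-site analogue”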

[9] = tested on: HeLa cells; assay: MTT assay; type: cell-based, human; details: concentrations used in the repair assay, 72 h
[10] = tested on: A549 cells; assay: MTT assay; type: cell-based, human; details: A549, concentrations used in the repair assay, 72 h
[11] = tested on: DNA polymerase β; details: high throughput screening; ref Pubchem Bioassay AID 485314 and 2517; cited from earlier work
[12] = tested on: repair of 8-oxo-dG; assay: Plasmid-based in-cell repair assay, 8-oxo-dG-containing M13mp18 plasmid; set-up: species or system human
Summary of the method: as §2

T1 sequence (P29372 18-298): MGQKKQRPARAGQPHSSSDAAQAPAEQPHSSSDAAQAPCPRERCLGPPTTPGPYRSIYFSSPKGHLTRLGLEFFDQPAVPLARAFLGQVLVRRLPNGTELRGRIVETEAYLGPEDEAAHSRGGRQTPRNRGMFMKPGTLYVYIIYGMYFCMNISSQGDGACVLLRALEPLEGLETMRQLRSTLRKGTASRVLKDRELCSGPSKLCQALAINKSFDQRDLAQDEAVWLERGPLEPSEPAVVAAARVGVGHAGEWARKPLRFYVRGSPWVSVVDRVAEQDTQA

O=c1c(O)c(-c2ccc(O)c(O)c2)oc2cc(O)cc(O)c12 [Quercetin]
MPG activity in whole cell extract ([1]; HeLa extract): did not have an effect

Cc1cc2c(C(C)C)c(O)c(O)c(C=O)c2c(O)c1-c1c(C)cc2c(C(C)C)c(O)c(O)c(C=O)c2c1O [gossypol]
affinity for unmodified (control) DNA [2]: demonstrated affinity for DNA | affinity for εA-containing DNA [3]: demonstrated affinity for DNA

O=C1c2c(O)ccc(O)c2C(=O)c2c(NCCNCCO)ccc(NCCNCCO)c21 [mitoxantrone dihydrochloride]
affinity for unmodified (control) DNA [2]: demonstrated affinity for DNA | affinity for εA-containing DNA [3]: demonstrated affinity for DNA

O.O=c1c(O)c(-c2ccc(O)cc2O)oc2cc(O)cc(O)c12 [morin hydrate]
reduction in repair ([4]; 300 µM morin hydrate, A549 and HeLa cells): 50–60% | repair of εA in live cells ([4]; A549 cells, 0, 200, 300 µM): inhibited | repair of εA in live cells ([4]; HeLa cells, 0, 200, 300 µM): inhibited | IC50 ([4]; Homo sapiens, read-out: IC50 of MPG inhibition in live cells and in extracts): 100 to 300 µM | inhibition of MPG DNA binding [5]: Complete inhibition | affinity for unmodified (control) DNA [2]: no detectable affinity | inhibition of APE1 [6]: inhibit | effect on the activity of APE1 [7]: no effect | effect on OGG1 activity [8]: some promiscuous inhibition | toxicity (cell survival) [9]: not toxic | toxicity (cell survival) [10]: not toxic | inhibition of DNA polymerase β [11]: inhibit | MPG activity in whole cell extract ([1]; A549 extract): inhibited | MPG activity in whole cell extract ([1]; HeLa extract): inhibited | repair of 8-oxo-dG in live cells ([12]; A549 cells, 0, 200, 300 µM): unaffected | repair of 8-oxo-dG in live cells ([12]; HeLa cells, 0, 200, 300 µM): unaffected | affinity for εA-containing DNA [3]: no detectable affinity
